Screening data deposited in PubChem by several laboratories.
ABHD5 PLIN5 PPI = blocks binding of human ABHD5 to perilipin-5. 360,000 tested, 0.78% active. inhibition, % at 4 µM. AID 602281. Q00G26+Q8WTS1. Split G. princeps luciferase complementation, luminescence, 4 h;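 active = inhibition above the mean inhibition across every tested compound plus 3 SD, cut at about 22% in these data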
Arr AP2 block = inhibitors of human beta-arrestin and AP2 interaction; AID 504490; FITC-arrestin peptide / GST-AP2 beads, flow cytometry; AP2 beta2 appendage carries R879A mutation; 340,000 tested, 0.31% active; inhibition, % at 10 µM;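 active = inhibition above a set limit, near 3 SD of compounds lacking own fluorescence, cut at about 54% in these data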
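system = GST-tagged AP2 beta2-adaptin appendage (R879A) on 4 µm glutathione beads | reagent = FITC-labelled arrestin peptide probe, 50 nM final | schedule = compound with beads 12 min RT, then probe 1 h RT | signal = HyperCyt-sampled flow cytometry, FL1 channel, ex 488/em 535 nm | read-out = percent response from loss of bead-bound FITC fluorescence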
Beta2AR agonist = human beta-2 adrenergic receptor agonism by FAP; P07550; Am2.2-beta2AR cells, FAP receptor internalization, flow cytometry; response, % (concentration not given with the values); 340,000 tested, 0.43% active; AID 504454;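 active = response above a set limit, near 3 SD of response in nonfluorescent compounds, cut at about 42% in these data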
UHRF1 MBD2 ctr = human UHRF1 methylated DNA binding inhibitors; Q96T88; UHRF1 binding to methylated oligo, TR-FRET; inhibition, % at 4.4 µM; 370,000 tested, 0.75% active; in the data active = inhibition above about 21%;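 also: UHRF1 SRA domain binding a hemimethylated CpG hairpin DNA probe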
Rin1 Abl inh = blocks binding of human Rin1 to Abl | 360,000 tested, 0.4% active | P00519+Q13671 | inhibition, % at 7.35 µM | TR-FRET Rin1/Abl binding, biochemical | AID 588664; in the data active = inhibition above about 5%, passing the limit was not always enough
MBD2 inh = MBD2-methylated oligo binding inhibition; AID 686964; 370,000 tested, 0.31% active; Q9UBB5; inhibition, % at 4.4 µM; TR-FRET, MBD2 binding to methylated oligonucleotide; in the data active = inhibition above about 13%
Rin1-Abl confirm = Rin1-Abl interaction inhibition confirmation | inhibition, % at 7.35 µM | shares compounds with Rin1 Abl inh | 1,300 tested, 49% active | TR-FRET Rin1-Abl binding, purified proteins
GFP quench = GFP fluorescence interference artifact | inhibitors/quenchers counterscreen | inhibition, % at 6.75 µM | 1,300 tested, 8.5% active | AID 602125 | shares compounds with Rin1 Abl inh;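 also: ABL1-eGFP fusion protein alone without its partner RIN1-SBP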
GFP quench DR = GFP fluorescence interference dose response. shares compounds with Rin1 Abl inh. GFP fluorescence interference/quenching counterscreen. IC50, µM. 230 tested, under 10 active. AID 602182; call rule not given here;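 also: ABL1-eGFP fusion protein alone without its RIN1 binding partner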
Large screens that a line does not name were inactive (follow-up assays come after a bar, where shown). Compounds with a hit are over-represented: about 2.5% of the library has one in this group of screens. Rule as the data show it, unless noted: active = inhibition above about 6.5%; inactive = the rest.

CN(C(=O)c1cccc(NC(=O)Cc2ccc(NC(=O)C3CCN(C(=O)c4ccccc4)CC3)cc2)c1)C1CCC1	none
COc1ccc(-c2cc(-c3nnc(SCC(=O)Nc4nccs4)n3N)[nH]n2)cc1	none (no result: ABHD5 PLIN5 PPI, Arr AP2 block, Beta2AR agonist, Rin1 Abl inh)
CCOc1ccc(CN(C)C(=O)CCNC(=O)c2ccco2)cc1	Rin1 Abl inh 8.6 | Rin1-Abl confirm inactive | GFP quench inactive
COC(=O)C1=C[C@@H](C(=O)OC)[C@@H]2C3=C(C(=O)C2(C)C)[C@H](c2ccccc2)[C@@H]2C(=O)N(C)C(=O)[C@@H]2[C@@H]3C1	Rin1 Abl inh 19 | Rin1-Abl confirm 17 | GFP quench inactive
O=C1CCC[C@H]2C[C@H](NCc3ccc(Cl)c(Cl)c3)CC[C@]23CCCN13	none (no result: ABHD5 PLIN5 PPI, Arr AP2 block, Beta2AR agonist, Rin1 Abl inh)
COc1ccc(CN(C)CCCn2ccc(NC(=O)OCc3ccccc3)nc2=O)cc1OC	Rin1 Abl inh 15 (no result: Arr AP2 block, Beta2AR agonist) | Rin1-Abl confirm 22 | GFP quench inactive | GFP quench DR inactive
O=c1c(O)c(-c2ccc(O)c(O)c2)oc2cc(O)cc(O)c12	Rin1 Abl inh 24 | Rin1-Abl confirm 16 | GFP quench inactive
C/C(=N/NC(=O)C1CC1(c1ccccc1)c1ccccc1)c1cccs1 (stereo not drawn)	none
O=C(NCc1ccccc1)C(c1cccc2ccccc12)n1c(=O)c(-c2cc3ccccc3[nH]2)nc2ccccc21 (stereo not drawn)	none (no result: Arr AP2 block, Beta2AR agonist, Rin1 Abl inh)
Cc1nc2oc(C(=O)c3ccc(Br)cc3)c(N)c2c2c1COC(C)(C)C2	none
O=C(CCNC(=O)c1ccc(Br)cc1)NCc1ccncc1	Rin1 Abl inh 10.4 | Rin1-Abl confirm inactive | GFP quench inactive
O=C(CSc1nc2ncccc2[nH]1)N1CCOCC1	none (no result: ABHD5 PLIN5 PPI, Arr AP2 block, Beta2AR agonist, Rin1 Abl inh)
COc1ccc(CC(=O)NNC(=S)NC(=O)c2cccnc2)cc1	Rin1 Abl inh 6.8 | Rin1-Abl confirm inactive | GFP quench inactive
CC(C)(C)c1nnc(NS(C)(=O)=O)s1	Rin1 Abl inh 9.9 | Rin1-Abl confirm inactive | GFP quench inactive
CC/C(=N\Nc1ccnc2cc(Cl)ccc12)c1ccc(O)cc1	none
COc1cc2c(C(=O)N3CCN(c4cccc(Cl)c4)CC3)cn(C)c(=O)c2cc1OC	Rin1 Abl inh 17 | Rin1-Abl confirm 32 | GFP quench inactive | GFP quench DR inactive
Cc1nc2ccc(S(=O)(=O)NCC(=O)N(C)Cc3ccccc3Cl)cc2s1	none (no result: ABHD5 PLIN5 PPI, Arr AP2 block, Beta2AR agonist, Rin1 Abl inh)
O=C(CSc1nc2ccccc2c(=O)[nH]1)Nc1ccc(C(=O)O)cc1	none
COC(=O)C1CCN(C(=O)COC(=O)Cc2c[nH]c3ccccc23)CC1	Rin1 Abl inh 5.2 | Rin1-Abl confirm inactive | GFP quench inactive
CC(C(=O)N(C)C1CCS(=O)(=O)C1)N1C(=O)/C(=C/c2ccc(F)cc2)SC1=S (stereo not drawn)	none
COc1ccc(Cl)cc1NC(=O)/C=C\C(=O)O	Rin1 Abl inh 5.4 | Rin1-Abl confirm inactive | GFP quench inactive
CCOC(=O)[C@]12CCCC=C1N(Cc1ccc(OC)cc1)C(=O)[C@@H]2CC(=O)N1CCCC1	none (no result: ABHD5 PLIN5 PPI, Arr AP2 block, Beta2AR agonist, Rin1 Abl inh)
COc1ccc(Br)cc1C(=O)Nc1ccccc1N1CCCC1	Rin1 Abl inh 6.6 | Rin1-Abl confirm inactive | GFP quench inactive
O=C(c1ccccc1NS(=O)(=O)c1ccccc1[N+](=O)[O-])N1CCOCC1	none
COc1ccc(CN(CCN2CCOCC2)C(=O)c2ccc(F)cc2F)cc1OC	none (no result: ABHD5 PLIN5 PPI, Arr AP2 block, Beta2AR agonist, Rin1 Abl inh)
Cc1ccc(-c2nn3c(-c4ccco4)nnc3c3ccccc23)cc1S(=O)(=O)NCC1CCCO1 (stereo not drawn)	Rin1 Abl inh 10.5 | Rin1-Abl confirm 26.9 | GFP quench inactive | GFP quench DR inactive
CCOC(=O)CCCCCC(=O)Nc1ccc2c(c1)C(=O)N([C@@H](C)CO)C[C@H](C)[C@H](CN(C)C(=O)Nc1ccc(C(F)(F)F)cc1)OCCCC[C@H](C)O2	none (no result: Arr AP2 block, Beta2AR agonist)
